We go through 18 compounds from ChEMBL document CHEMBL1141532, “Design and synthesis of tetrazole-based growth hormone secretagogue: the SAR studies of the O-benzyl serine side chain” (Bioorg Med Chem Lett, 2008).

pEC50: −log10 of the molar value.

The target of test [1] is Growth hormone secretagogue receptor type 1 (Homo sapiens, UniProt Q92847). The test can be described thus: […] human growth hormone secretagogue receptor assessed as measuring intracellular calcium level by FLIPR assay. The class given is functional, cell-based.
Sequence of Growth hormone secretagogue receptor type 1 (Q92847 whole entry): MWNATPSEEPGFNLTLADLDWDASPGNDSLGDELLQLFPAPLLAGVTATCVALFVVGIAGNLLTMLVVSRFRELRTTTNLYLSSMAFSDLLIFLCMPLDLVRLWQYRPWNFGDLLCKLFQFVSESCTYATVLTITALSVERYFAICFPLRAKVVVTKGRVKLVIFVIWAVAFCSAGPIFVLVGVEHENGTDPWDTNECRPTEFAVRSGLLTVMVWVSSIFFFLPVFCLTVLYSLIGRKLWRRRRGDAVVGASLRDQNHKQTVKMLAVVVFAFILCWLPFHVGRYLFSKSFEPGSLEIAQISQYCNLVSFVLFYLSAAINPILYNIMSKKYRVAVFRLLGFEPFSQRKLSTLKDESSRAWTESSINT
For the next test, the system named is Rattus norvegicus. The test is described as follows: Increase of growth hormone release in rat plasma at 1.74 umol/kg, iv after 15 mins by radioimmunoassay relative to control. The format is functional. In outline: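 Acute model in anesthetized rats. Dosed intravenously at 1.74 μmol/kg. Blood was drawn 15 min later and plasma was isolated. Rat GH was measured by radioimmunoassay. Results are given as percent increase in GH release over vehicle-treated control animals.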

`CC(C)(N)C(=O)N[C@H](COCc1cccc(OC(F)(F)F)c1)c1nnnn1CCOC(=O)NCCCCO`: the pEC50 in test [1] was 8.51.

On to `CC(C)(N)C(=O)N[C@H](COCc1cc(Cl)cc(Cl)c1)c1nnnn1CCOC(=O)NCCCCO`, for which the pEC50 in test [1] was 8.17.

Turning to `CC(C)(N)C(=O)N[C@H](COCc1ccccc1-c1cccnc1)c1nnnn1CCOC(=O)NCCCCO`, the pEC50 in test [1] is 8.93.

With `CC(C)(N)C(=O)N[C@H](COCc1ccccc1C#N)c1nnnn1CCOC(=O)NCCCCO`, the pEC50 in test [1] was 8.90. In the test with Rattus norvegicus, this compound returned an Activity of 920%.

Turning to `Cc1noc(C)c1-c1ccccc1COC[C@@H](NC(=O)C(C)(C)N)c1nnnn1CCOC(=O)NCCCCO`, in test [1], the pEC50 was 8.98. The Activity in the test with Rattus norvegicus worked out at 5237%.

As for `CC(C)(N)C(=O)N[C@H](COCc1ccc(F)cc1F)c1nnnn1CCOC(=O)NCCCCO`, the pEC50 in test [1] was 9.38. Besides, the Activity in the test on Rattus norvegicus is recorded as 1081%.

On to `CC(C)(N)C(=O)N[C@H](COCc1ccccc1C(F)(F)F)c1nnnn1CCOC(=O)NCCCCO`, for which the negative-log EC50 (pEC50) in test [1] was 9.14.

For `CC(C)(N)C(=O)N[C@H](COCc1cccc(Cl)c1)c1nnnn1CCOC(=O)NCCCCO`, in test [1], the negative logarithm of the EC50 (pEC50) is 8.80.

In the case of `CC(C)(N)C(=O)N[C@H](COCc1ccccc1)c1nnnn1CCOC(=O)NCCCCO`, in the test with Rattus norvegicus, the Activity is given as 750%.

Take `CC(C)(N)C(=O)N[C@H](COCc1cc(C(F)(F)F)cc(C(F)(F)F)c1)c1nnnn1CCOC(=O)NCCCCO`: in test [1], the pEC50 is 7.47.

For the compound `Cc1ccccc1COC[C@@H](NC(=O)C(C)(C)N)c1nnnn1CCOC(=O)NCCCCO`, in test [1], the pEC50 is 9.29. Further, the Activity with Rattus norvegicus worked out at 1441%.

Regarding `CC(C)(N)C(=O)N[C@H](COCc1ccccc1Cl)c1nnnn1CCOC(=O)NCCCCO`, the pEC50 in test [1] was 9.35.

For the compound `CC(C)(N)C(=O)N[C@H](COCC1CCCCC1)c1nnnn1CCOC(=O)NCCCCO`, the pEC50 in test [1] is 8.78. The Activity in the test with Rattus norvegicus is 1654%.

Take `COc1ccccc1COC[C@@H](NC(=O)C(C)(C)N)c1nnnn1CCOC(=O)NCCCCO`: in test [1], the pEC50 was 8.95.

For the compound `CC(C)(N)C(=O)N[C@H](COCc1cccc(C(F)(F)F)c1)c1nnnn1CCOC(=O)NCCCCO`, the pEC50 in test [1] was 8.75.

As for `CC(C)(N)C(=O)N[C@H](COCc1cccc(Cl)c1Cl)c1nnnn1CCOC(=O)NCCCCO`, the pEC50 in test [1] is 9.21.

On to `CC(C)(N)C(=O)N[C@H](COCc1ccc(OC(F)(F)F)cc1)c1nnnn1CCOC(=O)NCCCCO`, for which the pEC50 in test [1] is 7.48.

Regarding `CC(C)(N)C(=O)N[C@H](COCc1ccccc1-c1ccccc1)c1nnnn1CCOC(=O)NCCCCO`, the pEC50 in test [1] was 9.47. The compound also displayed an Activity in the test on Rattus norvegicus of 836%.
